Assay results reported in ChEMBL document CHEMBL5500359, “Identification of a new bisindolinone arresting IGROV1 cells proliferation” (Eur J Med Chem, 2024).

What was measured:
Format in all cases: functional
Melanoma cell line = assay: Cytotoxicity against human Melanoma cells incubated for 48 hrs by SRB assay
In short: (§1)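 NCI-60 five-concentration screen: lines seeded 5×10^3–4×10^4 cells/well depending on line; compound diluted in fresh medium at scalar concentrations 0–100 or 0–1000 μM; 48 h exposure, in situ fixation, sulforhodamine B protein staining, optical density read; GI50, TGI and LC50 per NCI procedures; panel mean = mean graph midpoint.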

NSCLC = assay: Cytotoxicity against human NSCLC cells incubated for 48 hrs by SRB assay; in short: as §1
Prostatic carcinoma cell = assay: Cytotoxicity against human Prostate carcinoma cells incubated for 48 hrs by SRB assay; in short: as §1

Structure (SMILES)	LC50 (Melanoma cell line)	LC50 (NSCLC)	LC50 (Prostatic carcinoma cell)
COc1ccc2c(c1)/C(=C\c1cc(C(C)(C)C)cc(/C=C3/C(=O)N(C)c4ccc(OC)cc43)c1O)C(=O)N2C	9.55 µM	31.6 µM	67.6 µM
O=C1Nc2cccc(F)c2/C1=C\c1cccc(/C=C2/C(=O)Nc3cccc(F)c32)c1	9.33 µM	33.1 µM	18.6 µM
CC(C)(C)c1cc(/C=C2/C(=O)Nc3ccc(F)cc32)c(O)c(/C=C2/C(=O)Nc3ccc(F)cc32)c1	33.9 µM	47.9 µM	4.74 µM
CC(C)(C)c1cc(/C=C2/C(=O)Nc3cccc(F)c32)c(O)c(/C=C2/C(=O)Nc3cccc(F)c32)c1	13.2 µM	15.8 µM	36.3 µM
COc1ccc2[nH]c(Cl)c(/C=C3/C(=O)N(C)c4cc5c(cc43)/C(=C\c3c(Cl)[nH]c4ccc(OC)cc34)C(=O)N5C)c2c1	12.9 µM	24.6 µM	7.94 µM
CC(C)(C)c1cc(/C=C2/C(=O)Nc3cc(Cl)ccc32)c(O)c(/C=C2/C(=O)Nc3cc(Cl)ccc32)c1	30.9 µM	47.9 µM	38 µM
Cc1cc2c(cc1O)/C(=C\c1cc(C(C)(C)C)cc(C=O)c1O)C(=O)N2	37.1 µM	51.3 µM	57.5 µM
COc1cc2c(cc1C)NC(=O)/C2=C/c1ccc2ccc3ccc(/C=C4/C(=O)Nc5cc(C)c(OC)cc54)nc3c2n1	55 µM	52.5 µM	–
COc1cc2c(/C=C3/C(=O)N(C)c4cc5c(cc43)/C(=C\c3c(Cl)[nH]c4cc(C)c(OC)cc34)C(=O)N5C)c(Cl)[nH]c2cc1C	22.4 µM	51.3 µM	20.4 µM
O=C1Nc2cc(Cl)ccc2/C1=C\c1cccc(/C=C2/C(=O)Nc3cc(Cl)ccc32)c1	19.5 µM	45.7 µM	28.2 µM
COc1ccc2c(c1)/C(=C\c1ccc3ccc4ccc(/C=C5/C(=O)N(C)c6ccc(OC)cc65)nc4c3n1)C(=O)N2C	30.2 µM	85.1 µM	56.2 µM
O=C1Nc2ccc(Cl)cc2/C1=C\c1ccc2ccc3ccc(/C=C4/C(=O)Nc5ccc(Cl)cc54)nc3c2n1	51.3 µM	52.5 µM	–
COc1cc2c(c(OC)c1OC)C(=Cc1cc(C(C)(C)C)cc(/C=C3\C(=O)Nc4cc(OC)c(OC)c(OC)c43)c1O)C(=O)N2	8.13 µM	14.8 µM	12.6 µM
